Measured values from different studies.
Protocols differ between the studies behind these lines.
Target: Serine/threonine-protein kinase PAK 1 (PAK1, Homo sapiens, UniProt Q13153)

| Structure (SMILES) | effect on | mode | technique | tested at | quantity | value |
| --- | --- | --- | --- | --- | --- | --- |
| CC(C)(C)c1nc2c(s1)c1nc(N)ncc1c1ccc(NS(=O)(=O)c3c(F)cccc3F)c(F)c12 | enzyme activity | inhibitor | radiometric | 1 µM | remaining activity | 93% |
| N#CCCc1ccc2c(c1)-c1[nH]c3ccc([N+](=O)[O-])cc3c1CC(=O)N2 | cell-free assay | – | – | 0.5 µM | remaining signal | 52.1% |
| CCc1ccccc1C(=O)Nc1n[nH]c2c(C)c(F)c(C3C(C#N)=C(C)N(C)C(C)=C3C#N)cc12 | cell-free assay | – | competition with immobilised ligand | 1 µM | remaining binding | 82% |
| O=C(CSc1nc2nccnc2c(=O)n1CCc1ccccc1)Nc1nccs1 | enzyme activity | inhibitor | – | 10 µM | inhibition | 19% |
| Cc1c(NC(=O)c2cc(C(N)=O)nc3cc(F)ccc23)c(C(F)(F)F)nn1Cc1ccc(C(C)(C)C)cc1 | cell-free assay | – | competition with immobilised ligand | 1 µM | remaining binding | 98% |
| COc1cc2ncnc(Nc3ccc(Oc4ccccc4)cc3C)c2cc1OC | enzyme activity | inhibitor | – | 1 µM | inhibition | 4% |
| O=S(=O)(Nc1cc(Sc2ncn[nH]2)c(O)c2ccccc12)c1ccc(-c2ccccc2)cc1 | enzyme activity | inhibitor | – | 1 µM | remaining activity | ≥ 75% |
| CC/C(=N\NC(=O)NCc1cccc(O)c1)c1ccc(O)c(C)c1O | enzyme activity | inhibitor | – | 0.1 µM | inhibition | -6.4% |
| Nc1cnc(N2CCc3cc(S(=O)(=O)Nc4c(F)cc(Cl)cc4F)cc(N4CCCC4=O)c32)nc1 | cell-free assay | – | competition with immobilised ligand | 1 µM | remaining binding | 89% |
| Cc1sc(C(=O)NC2COC2)cc1-n1cc(NC(=O)Nc2c(F)cccc2Cl)cn1 | enzyme activity | inhibitor | – | 10 µM | remaining activity | 104% |
| COc1cc2ncnc(Nc3ccc(F)c(Cl)c3)c2cc1OCCCN1CCOCC1 | cell-free assay | – | – | 0.5 µM | remaining signal | 104% |
| COc1ccc2c(c1)O[C@H](c1ccc(OC)c(OC)c1)C[C@@H]2NC(=O)C1(c2ccc3c(c2)OC(F)(F)O3)CC1 | cell-free assay | – | competition with immobilised ligand | 1 µM | remaining binding | 100% |
| CC(C)(O)[C@H]1CC[C@H](Nc2ccc3ncc(-c4cccc(C(F)(F)F)c4)n3n2)CC1 | enzyme activity | inhibitor | – | 1 µM | remaining activity | 92.7% |
| Cc1ccc(C(=O)NCc2ccsc2)cc1C#Cc1cn(C(C)C)c2ncnc(N)c12 | enzyme activity | inhibitor | – | 1 µM | activity vs control | 82% |
| O=C1NC(=O)c2cc(Nc3ccc(F)cc3)c(Nc3ccc(F)cc3)cc21 | cell-free assay | – | – | 0.5 µM | remaining signal | 95.5% |
| Cc1c(C(=O)O)cc(-c2ccc(C3CCNCC3)cc2)c2ccc(-c3ccc(C(F)(F)F)cc3)cc12 | cell-free assay | – | competition with immobilised ligand | 1 µM | remaining binding | 100% |
| O=C(Nc1cnn(-c2csc(C(=O)NC3COC3)c2)c1)Nc1c(F)cccc1Cl | enzyme activity | inhibitor | – | 5 µM | remaining activity | 81.2% |
| CC(=O)C1=C(C)N(c2cccc(C(F)(F)F)c2)C(=O)N[C@@H]1c1ccc(C#N)nc1 | cell-free assay | – | competition with immobilised ligand | 1 µM | remaining binding | 91.2% |
| CN(C)C1CCN(CC#Cc2nn(C3CCCC3)c3nc(NCc4ccccc4)ncc23)C1 (stereo not shown) | enzyme activity | inhibitor | FRET | 1 µM | inhibition | 4% |
